Measurements reported in ChEMBL document CHEMBL1156461, “Selective chemical probe inhibitor of Stat3, identified through structure-based virtual screening, induces antitumor activity” (Proc Natl Acad Sci U S A, 2007).
Activity calls are given as the source filed them. The rule behind the calls is not given here.

How the values were obtained:
NIH3T3 [1] = experiment: Reduction of survivin gene expression in v-Src transfected mouse NIH3T3 cells at 100 uM after 48 hrs; assay type: functional, cell-based
NIH3T3 [2] = experiment: Inhibition of v-Src mediated Stat3-independent pLucSRE luciferase […] induction in mouse NIH3T3 cells at 100 uM after 24 hrs; assay type: functional, cell-based
Outline: (§1)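 NIH 3T3 fibroblasts were cotransfected with a v-Src plasmid and either the Stat3-dependent pLucTKS3 or the Stat3-independent pLucSRE reporter. At 24 h post-transfection, cells got 100 μM compound or 0.05% DMSO for another 24 h. Luciferase was read in cytosolic extracts.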

NIH3T3 [3] = experiment: Reduction of pTyr-705 Stat3 level in v-Src expressing mouse NIH3T3 cells at 100 uM after 24 hrs; assay type: functional, cell-based
MDA-MB-435 [4] = experiment: Cytotoxicity against human MDA-MB-435 cells expressing constitutively active Stat3 at >300 uM
MDA-MB-231 [5] = experiment: Growth inhibition of human […] at 100 uM after 4 days by trypan blue exclusion assay; assay type: functional, cell-based
NIH3T3 [6] = experiment: Inhibition of Stat3-dependent pLucTKS3 luciferase […] induction in v-Src oncoprotein expressing mouse NIH3T3 cells co-transfected with pLucTKS3 at 100 uM after 24 hrs; assay type: functional, cell-based; outline: as §1
MDA-MB-468 [7] = experiment: Inhibition of Stat3 activation in human MDA-MB-468 cells at 100 uM after 24 hrs; assay type: functional, cell-based
Outline: (§2)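 Cells with constitutively active Stat3 were treated with compound or 0.05% DMSO (up to 24 h). Nuclear extracts were then assayed for Stat3 DNA binding by EMSA with 32P-labeled hSIE probe.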

MDA-MB-435 [8] = experiment: Induction of apoptosis in human MDA-MB-435 cells expressing active Stat3 at 30 to 100 uM after 48 hrs; assay type: functional, cell-based
Outline: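 Proliferating cells were exposed to compound or 0.05% DMSO for 48 h, then detached. Percent apoptosis was quantified by annexin V binding and flow cytometry.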

NIH3T3 [9] = experiment: Growth inhibition of mouse NIH3T3 cells expressing v-Src at 100 uM after 4 days by trypan blue exclusion assay; assay type: functional, cell-based
NIH3T3 [10] = experiment: Reduction of cyclin D1 gene expression in v-Src transfected mouse NIH3T3 cells at 100 uM after 48 hrs; assay type: functional, cell-based
MDA-MB-231 [11] = experiment: Reduction of cyclin D1 gene expression in human MDA-MB-231 cells at 100 uM after 48 hrs; assay type: functional, cell-based
NIH3T3 [12] = experiment: Reduction of Bcl-xL gene expression in v-Src transfected mouse NIH3T3 cells at 100 uM after 48 hrs; assay type: functional, cell-based
MDA-MB-231 [13] = experiment: Reduction of apoptosis in Stat3 transfected human MDA-MB-231 cells at 100 uM after 24 hrs; assay type: functional, cell-based
MDA-MB-435 [14] = experiment: Inhibition of Stat3 activation in human MDA-MB-435 cells at 100 uM after 24 hrs; assay type: functional, cell-based; outline: as §2
MDA-MB-231 [15] = experiment: Induction of apoptosis in mock pcDNA3 transfected human MDA-MB-231 cells at 100 uM after 24 hrs; assay type: functional
Outline: (§3)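 Cells were transfected with Stat3C or the Stat3 SH2 domain, mock-transfected, or left untransfected. After 24 h they received 100 μM compound or 0.05% DMSO for a further 24 h. Annexin V binding with flow cytometry gave percent apoptosis.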

MDA-MB-231 [16] = experiment: Reduction of survivin gene expression in human MDA-MB-231 cells at 100 uM after 48 hrs; assay type: functional, cell-based
NIH3T3 [17] = experiment: Growth inhibition of mouse NIH3T3 cells expressing v-Src at 100 uM for every 3 days by soft-agar colony-formation assay; assay type: functional, cell-based
Outline: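 Soft-agar colony formation in six-well dishes. Compound in medium was added from 1 day after seeding and re-added every 3 days until large colonies appeared. Untreated wells served as control.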

MDA-MB-435 [18] = experiment: Growth inhibition of human MDA-MB-435 cells expressing v-Src at 100 uM after 4 days by trypan blue exclusion assay; assay type: functional, cell-based
MDA-MB-231 [19] = experiment: Induction of apoptosis in Stat3 SH2 domain transfected human MDA-MB-231 cells at 100 uM after 24 hrs; assay type: functional, cell-based; outline: as §3
MDA-MB-468 [20] = experiment: Growth inhibition of human […] at 100 uM after 4 days by trypan blue exclusion assay; assay type: functional, cell-based
MDA-MB-231 [21] = experiment: Inhibition of Stat3 activation in human MDA-MB-231 cells at 100 uM after 24 hrs; assay type: functional, cell-based; outline: as §2
MDA-MB-231 [22] = experiment: Induction of apoptosis in human MDA-MB-231 cells at 100 uM after 24 hrs; assay type: functional; outline: as §3
MDA-MB-231 [23] = experiment: Induction of apoptosis in Stat3C transfected human MDA-MB-231 cells at 100 uM after 24 hrs; assay type: functional, cell-based; outline: as §3
MDA-MB-231 [24] = experiment: Reduction of Bcl-xL gene expression in human MDA-MB-231 cells at 100 uM after 48 hrs; assay type: functional, cell-based
NIH3T3 [25] = experiment: Inhibition of Stat3 activation in v-Src expressing mouse NIH3T3 cells at 100 uM; assay type: functional, cell-based; conditions: TDE = time-dependent effect; outline: as §2
MDA-MB-231 [26] = experiment: Antitumor activity against human MDA-MB-231 cells expressing active Stat3 xenografted in mouse at 5 mg/kg, iv for every 3 days for 2 weeks; assay type: functional, organism-based; parameters: dose 5 mg/kg
Outline: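 Female athymic nude mice (six weeks old) received 5 × 10^6 MDA-MB-231 cells s.c. in the left flank in PBS. Once tumors reached 3 mm diameter (5–10 days), animals were stratified to equal mean tumor size and dosed i.v. at 5 mg/kg every 2 or 3 days for 2 weeks against vehicle. Tumors were measured every 2–3 days.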

Cc1ccc(S(=O)(=O)OCC(=O)Nc2ccc(C(=O)O)c(O)c2)cc1
Activity (NIH3T3 [1]): Active
Activity (NIH3T3 [2]): inactive
Activity (NIH3T3 [3]): Active
Activity (MDA-MB-435 [4]): Toxic
Activity (MDA-MB-231 [5]): Active
Activity (NIH3T3 [6]): Dose-dependent effect
Activity (MDA-MB-468 [7]): Active
Activity (MDA-MB-435 [8]): Active
Activity (NIH3T3 [9]): Active
Activity (NIH3T3 [10]): Active
Activity (MDA-MB-231 [11]): Active
Activity (NIH3T3 [12]): Active
Activity (MDA-MB-231 [13]): Active
Activity (MDA-MB-435 [14]): Active
Activity (MDA-MB-231 [15]): 50%
Activity (MDA-MB-231 [16]): Active
Activity (NIH3T3 [17]): Active
Activity (MDA-MB-435 [18]): Active
Activity (MDA-MB-231 [19]): Active
Activity (MDA-MB-468 [20]): Active
Activity (MDA-MB-231 [21]): Active
Activity (MDA-MB-231 [22]): 50%
Activity (MDA-MB-231 [23]): Active
Activity (MDA-MB-231 [24]): Active
Activity (NIH3T3 [25]): tde
Activity (MDA-MB-231 [26]): Active
